Measured values taken from ChEMBL document CHEMBL4402547, “Synthesis and Pharmacological Characterization of Conformationally Restricted Retigabine Analogues as Novel Neuronal Kv7 Channel Activators” (J Med Chem, 2020).
pEC50: −log10 of the molar value. Activity calls are given as the source filed them. The rule behind the calls is not given here.

Assays:
[1] = target: T1, Potassium voltage-gated channel subfamily KQT member 3 (Homo sapiens, UniProt O43525); assay: Activation of human Kv7.3 expressed in CHO cells assessed as increase in channel current amplitude by whole cell patch clamp electrophysiology assay; assay type: cell-based
T1 sequence (O43525 whole entry): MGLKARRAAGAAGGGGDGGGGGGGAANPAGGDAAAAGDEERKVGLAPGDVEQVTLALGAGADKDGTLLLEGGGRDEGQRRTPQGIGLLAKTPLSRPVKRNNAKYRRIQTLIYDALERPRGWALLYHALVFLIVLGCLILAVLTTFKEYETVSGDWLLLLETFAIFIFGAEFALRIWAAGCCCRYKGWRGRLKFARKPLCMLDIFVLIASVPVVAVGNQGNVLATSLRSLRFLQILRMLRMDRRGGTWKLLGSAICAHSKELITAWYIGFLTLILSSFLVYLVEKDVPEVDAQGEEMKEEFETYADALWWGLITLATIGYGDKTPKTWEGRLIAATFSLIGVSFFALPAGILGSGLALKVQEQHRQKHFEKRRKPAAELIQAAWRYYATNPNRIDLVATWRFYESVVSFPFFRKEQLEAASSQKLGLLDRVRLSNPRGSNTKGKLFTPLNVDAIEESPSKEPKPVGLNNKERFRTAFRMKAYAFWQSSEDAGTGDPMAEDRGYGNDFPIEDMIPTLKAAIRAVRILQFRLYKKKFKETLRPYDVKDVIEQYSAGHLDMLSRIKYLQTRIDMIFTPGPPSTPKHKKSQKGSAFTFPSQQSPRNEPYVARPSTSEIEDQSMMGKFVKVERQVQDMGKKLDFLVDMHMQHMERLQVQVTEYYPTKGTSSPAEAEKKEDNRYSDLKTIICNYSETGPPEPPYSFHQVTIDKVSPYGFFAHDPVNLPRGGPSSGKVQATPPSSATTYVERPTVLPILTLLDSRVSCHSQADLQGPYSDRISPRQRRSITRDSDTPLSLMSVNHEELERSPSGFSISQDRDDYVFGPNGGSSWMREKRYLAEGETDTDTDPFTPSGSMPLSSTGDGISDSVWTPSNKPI

[2] = target: T2, Potassium voltage-gated channel subfamily KQT member 2 (Homo sapiens, UniProt O43526); assay: Potency index, ratio of EC50 for RET to EC50 for test compound for activation of human Kv7.2 expressed in CHO cells; assay type: cell-based
T2 sequence (O43526 whole entry): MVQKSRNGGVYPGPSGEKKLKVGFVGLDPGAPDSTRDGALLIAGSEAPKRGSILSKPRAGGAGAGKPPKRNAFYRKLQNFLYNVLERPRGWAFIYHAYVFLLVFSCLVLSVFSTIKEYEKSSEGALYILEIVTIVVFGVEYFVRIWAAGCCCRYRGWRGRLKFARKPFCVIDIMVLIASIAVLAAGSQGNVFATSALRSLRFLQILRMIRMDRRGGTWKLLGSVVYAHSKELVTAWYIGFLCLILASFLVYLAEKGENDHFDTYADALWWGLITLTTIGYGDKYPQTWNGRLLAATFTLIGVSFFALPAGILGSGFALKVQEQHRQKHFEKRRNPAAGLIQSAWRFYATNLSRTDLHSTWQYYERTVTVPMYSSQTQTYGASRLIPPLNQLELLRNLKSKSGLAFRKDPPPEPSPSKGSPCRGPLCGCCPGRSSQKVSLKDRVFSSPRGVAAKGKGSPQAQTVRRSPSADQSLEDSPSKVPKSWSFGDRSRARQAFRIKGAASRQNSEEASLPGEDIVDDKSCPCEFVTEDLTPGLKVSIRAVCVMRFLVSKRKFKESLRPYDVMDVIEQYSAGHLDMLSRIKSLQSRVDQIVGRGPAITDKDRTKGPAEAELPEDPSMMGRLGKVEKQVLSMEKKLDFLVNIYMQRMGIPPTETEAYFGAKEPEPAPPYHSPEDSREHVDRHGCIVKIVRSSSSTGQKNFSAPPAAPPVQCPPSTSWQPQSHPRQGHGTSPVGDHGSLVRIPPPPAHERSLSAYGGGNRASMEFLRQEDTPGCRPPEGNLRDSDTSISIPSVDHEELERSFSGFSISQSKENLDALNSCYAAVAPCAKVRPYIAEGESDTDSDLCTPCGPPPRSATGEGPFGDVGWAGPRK

[3] = target: T2, Potassium voltage-gated channel subfamily KQT member 2; assay: Activation of human Kv7.2 expressed in CHO cells assessed as current amplitude at 10 uM measured after 10 secs upon drug wash-out at holding potential of -40 mV by whole cell patch clamp electrophysiology assay; assay type: cell-based
Summary of the method: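 Human Kv7.2 transiently expressed in CHO cells, whole-cell patch clamp at 20–22°C, pH 7.4 HEPES-buffered extracellular solution under constant perfusion. Cells held at -80 mV; 3-s ramps -80 to +20 mV with and without compound; current at -40 mV taken as drug/control amplitude ratio, followed over time during application and wash-out; mean ± SEM of ≥3 cells from ≥2 transfections.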

[4] = Photostability of compound in pH 7.4 buffer assessed as retention time of metabolite incubated for 6 hrs under visible light irradiation by HPLC/MS analysis
[5] = Half life in human; assay type: ADME

Compound `CC(C)(C)CC(=O)Nc1ccc2c(ccn2Cc2ccc(C(F)(F)F)cc2)c1` has a pEC50 [1] of 6.04.

In the case of `CCCCCCC(=O)Nc1ccc2c(ccn2Cc2ccc(C(F)(F)F)cc2)c1`, the Ratio EC50 [2] was 12.

For `CCOC(=O)Nc1ccc(NCc2ccc(F)cc2)cc1N` [EZOGABINE], the Activity [3] was “inactive”, the Retention time [4] was 5.98 min and the half-life [5] was 6 to 8 h.
